Data as given in PubChem BioAssay AID493097 (Broad Institute, 2011).
The source made the active and inactive calls.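 How the source made its calls: active means falling signal with a fitted half-maximal concentration at most ten times the top valid dose; inconclusive means flat fit with 30 to 70 percent inhibition, or a poor fit; inactive means the rest.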

Legend:
[1] = test system: Vibrio harveyi BB721 constitutive QS, luminescence, 9 h; assay: constitutive quorum sensing luminescence reduction – strain BB721, dry powder, set 4, counter-screen for LuxS inhibitor project, dose response (AID 493097)
In short: (§1)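 Test system: Vibrio harveyi strain BB721 with constitutively active quorum sensing. Buffer or medium: AB medium. Timing: 9 h exposure, 30 °C.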

[2] = as above; settings: Vibrio harveyi BB721 constitutive QS, luminescence, 9 h; at 16 µM (top of the series)
In short: as §1

Work on O=S(=O)(Nc1ccccn1)c1ccc(Oc2ccccc2)cc1 yielded an AC50 [1] of 15.5 µM.

In the case of O=S(=O)(Nc1cccnc1)c1ccc(Oc2ccccc2)cc1, the AC50 [1] is reported as 0.775 µM.

With CCc1ccc(-c2ccc(C(=O)O)n2C)cc1 the activity change, negative = inhibition [2] was -7.36% (inactive).

In the case of CN(C)C(=O)c1ccccc1NS(=O)(=O)c1cn(C)cn1, the activity change, negative = inhibition [2] is reported as 8.65% (inactive).

For Cn1cnc(S(=O)(=O)Nc2ccccc2F)c1, the activity change, negative = inhibition [2] was 6.38% (inactive).

For C=Cn1c(C(=O)O)ccc1-c1ccc(CC)cc1, the AC50 [1] was 13.1 µM.

O=C1C=C/C(=C/Br)O1 showed an AC50 [1] of 3.92 µM.

In the case of COc1ccccc1NS(=O)(=O)c1cn(C)cn1, the activity change, negative = inhibition [2] is reported as -0.736% (inactive).

For Cn1cnc(S(=O)(=O)Nc2ccccc2Cl)c1, the activity change, negative = inhibition [2] was 12.3% (inactive).

In the case of Cc1ccccc1NS(=O)(=O)c1cn(C)cn1, the activity change, negative = inhibition [2] is reported as 5.69% (inactive).

For CC(=O)Nc1ccccc1NS(=O)(=O)c1cn(C)cn1, the activity change, negative = inhibition [2] was 6.64% (inactive).

Work on Cn1cnc(S(=O)(=O)Nc2ccc(OC(F)(F)F)cc2)c1 yielded an AC50 [1] of 14.1 µM.
